Data taken from ChEMBL document CHEMBL4842335, “Discovery of penipanoid C-inspired 2-(3,4,5-trimethoxybenzoyl)quinazolin-4(3H)-one derivatives as potential anticancer agents by inhibiting cell proliferation and inducing apoptosis in hepatocellular carcinoma cells” (Eur J Med Chem, 2021).
Calls of active or inactive are those of the source. No cut-off for these calls is given here.

Key:
HepG2 [1] = experiment: Induction of apoptosis in human HepG2 cells assessed as increase in cleaved PARP level at 1.6 to 3.2 uM after 48 hrs by Western blot analysis; settings: dose 1.6-3.2 µM
Bel-7402 [2] = experiment: Cytotoxicity against human Bel-7402 cells assessed as inhibition of proliferation incubated for 72 hrs by MTT assay; format: functional, cell-based; settings: Bel-7402, 72 h
How it was run: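 Cells plated at 3×10³/well, grown overnight in DMEM + 10% FBS, then exposed to compounds (DMSO stocks; 0.1% DMSO negative control) for 72 h at 37 °C. MTT (5 mg/mL in PBS, added at 10%) for 4 h, formazan dissolved in DMSO, A570 read. Inhibition = (Ac−As)/(Ac−Ab)×100; IC50 by calculator; ≥3 independent repeats.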

HepG2 [3] = experiment: Induction of apoptosis in human HepG2 cells assessed as live cells at 0.8 uM incubated for 48 hrs by Annexin V and dead cell assay kit (reference value: 93.90%); format: functional
How it was run: (§1)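 HepG2 cells were grown in DMEM and exposed to 0, 0.8, 1.6 or 3.2 µM test agent or DMSO vehicle for 48 h. Apoptosis was then read on a Muse cell analyzer using an Annexin V & Dead Cell kit, which separates live, early apoptotic, late apoptotic and dead populations. The figure legend gives n = 3 with SEM.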

HepG2 [4] = experiment: Induction of reactive oxygen species generation in human HepG2 cells incubated for 48 hrs by DCFH-DA based fluorescent microscopy; format: functional, cell-based; settings: dose 1.6-3.2 µM
How it was run: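 HepG2 cultured 48 h with 0, 0.8, 1.6 or 3.2 µM, washed, loaded with […] DCFH-DA for 20 min at 37 °C in the dark; fluorescence viewed by microscopy.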

HepG2 [5] = experiment: Induction of apoptosis in human HepG2 cells assessed as late apoptotic cells at 1.6 uM incubated for 48 hrs by Annexin V and dead cell assay kit (reference value: 1%); format: functional
How it was run: as §1

HepG2 [6] = experiment: Induction of apoptosis in human HepG2 cells assessed as early apoptotic cells at 0.8 uM incubated for 48 hrs by Annexin V and dead cell assay kit (reference value: 4.55%); format: functional
How it was run: as §1

Bel-7402 [7] = experiment: Induction of cell cycle arrest in human Bel-7402 cells assessed as accumulation at G1 phase at 0.8 uM incubated for 48 hrs by flow cytometry (reference value: 46.32%); format: functional
HepG2 [8] = experiment: Induction of apoptosis in human HepG2 cells assessed as increase in cleaved Caspase 3 level at 1.6 to 3.2 uM after 48 hrs by Western blot analysis; settings: dose 1.6-3.2 µM
HepG2 [9] = experiment: Induction of apoptosis in human HepG2 cells assessed as dead cells at 1.6 uM incubated for 48 hrs by Annexin V and dead cell assay kit (reference value: 0.55%); format: functional
How it was run: as §1

HepG2 [10] = experiment: Induction of apoptosis in human HepG2 cells assessed as dead cells at 0.8 uM incubated for 48 hrs by Annexin V and dead cell assay kit (reference value: 0.55%); format: functional
How it was run: as §1

HepG2 [11] = experiment: Antitumor activity against human HepG2 cells xenografted in BALB/c mouse assessed as tumor growth inhibition at 8 mg/kg, ip relative to control; format: functional; settings: read-out: TGI
How it was run: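 Female BALB/c nude mice (14–17 g) given HepG2 s.c. (1×10⁶/mouse); at 100–200 mm³ tumours, randomised to 3 groups of 5. Daily i.p. dosing at 4 or 8 mg/kg for 20 days; vehicle 15% N-methylpyrrolidone/25% Solutol HS-15/60% saline. Caliper volume twice weekly, TV = width² × length/2; inhibition from volume change versus vehicle group.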

[12] = Toxicity in BALB/c mouse xenografted with human HepG2 cells at 4 to 8 mg/kg, ip relative to control; format: organism-based; settings: in vivo, dose 4-8 mg/kg
How it was run: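 Female BALB/c nude mice (14–17 g) carrying s.c. HepG2 xenografts (100–200 mm³), 5 per group. Dosed i.p. daily for 20 days at 4 or 8 mg/kg in 15% N-methylpyrrolidone/25% Solutol HS-15/60% saline, with vehicle controls. Body weight tracked over the treatment.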

Bel-7402 [13] = experiment: Induction of cell cycle arrest in human Bel-7402 cells assessed as accumulation at S phase at 0.8 uM incubated for 48 hrs by flow cytometry (reference value: 28.48%); format: functional
HepG2 [14] = experiment: Inhibition of colony formation in human HepG2 cells at 1.6 to 3.2 uM measured after 10 days by crystal violet staining based assay relative to control; format: functional, cell-based; settings: dose 1.6-3.2 µM, time 10.0 day
How it was run: (§2)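 1000 cells/well seeded, attached overnight in DMEM + 10% FBS, then grown 10 days at 37 °C, 5% CO₂ with 0, 0.2, 0.4, 0.8, 1.6 or 3.2 µM. Fixed in 4% paraformaldehyde 15 min, stained 0.1% crystal violet 30 min, colonies counted; formation rate relative to solvent control.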

[15] = target: Mitogen-activated protein kinase; ERK1/ERK2 (Homo sapiens) (UniProt P27361+P28482); experiment: Upregulation of ERK1/2 phosphorylation in human Bel-7402 cells incubated for 48 hrs by Western blot analysis
Mitogen-activated protein kinase; ERK1/ERK2 (Homo sapiens), sequence (P27361 whole entry, looked up): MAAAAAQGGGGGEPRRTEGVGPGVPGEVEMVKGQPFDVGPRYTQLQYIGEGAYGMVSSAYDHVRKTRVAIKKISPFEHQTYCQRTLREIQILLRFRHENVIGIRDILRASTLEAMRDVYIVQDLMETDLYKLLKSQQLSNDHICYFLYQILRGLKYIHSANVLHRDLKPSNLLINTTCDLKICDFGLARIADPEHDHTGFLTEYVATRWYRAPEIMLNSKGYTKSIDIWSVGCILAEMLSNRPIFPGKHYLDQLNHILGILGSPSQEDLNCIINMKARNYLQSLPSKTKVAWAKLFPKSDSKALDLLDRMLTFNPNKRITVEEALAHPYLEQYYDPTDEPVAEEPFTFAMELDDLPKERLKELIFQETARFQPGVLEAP
Mitogen-activated protein kinase; ERK1/ERK2 (Homo sapiens), sequence (P28482 whole entry, looked up): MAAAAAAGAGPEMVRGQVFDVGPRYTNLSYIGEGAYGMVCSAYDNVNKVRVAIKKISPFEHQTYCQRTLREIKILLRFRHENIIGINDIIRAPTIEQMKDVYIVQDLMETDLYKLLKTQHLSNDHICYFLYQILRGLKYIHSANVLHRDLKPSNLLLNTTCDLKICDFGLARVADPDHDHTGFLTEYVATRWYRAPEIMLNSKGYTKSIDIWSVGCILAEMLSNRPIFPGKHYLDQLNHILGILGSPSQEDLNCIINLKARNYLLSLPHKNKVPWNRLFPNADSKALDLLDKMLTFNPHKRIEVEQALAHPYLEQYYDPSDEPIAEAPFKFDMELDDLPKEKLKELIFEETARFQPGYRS

HepG2 [16] = experiment: Induction of apoptosis in human HepG2 cells assessed as early apoptotic cells at 1.6 uM incubated for 48 hrs by Annexin V and dead cell assay kit (reference value: 4.55%); format: functional
How it was run: as §1

Bel-7402 [17] = experiment: Induction of cell cycle arrest in human Bel-7402 cells assessed as accumulation at G2/M phase at 1.6 uM incubated for 48 hrs by flow cytometry (reference value: 25.20%); format: functional
HepG2 [18] = experiment: Induction of cell cycle arrest in human HepG2 cells assessed as accumulation at G1 phase at 0.8 uM incubated for 48 hrs by flow cytometry (reference value: 46.88%); format: functional
HepG2 [19] = experiment: Induction of cell cycle arrest in human HepG2 cells assessed as accumulation at G2/M phase at 1.6 uM incubated for 48 hrs by flow cytometry (reference value: 24.89%); format: functional
How it was run: (§3)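 HepG2 treated 48 h with 0, 0.8 or 1.6 µM (DMSO control); phase distribution by flow cytometry using a cell cycle and apoptosis kit; mean with SD, n = 3.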

Bel-7402 [20] = experiment: Inhibition of colony formation in human Bel-7402 cells at 1.6 to 3.2 uM measured after 10 days by crystal violet staining based assay relative to control; format: functional, cell-based; settings: dose 1.6-3.2 µM, time 10.0 day
How it was run: as §2

Bel-7402 [21] = experiment: Induction of cell cycle arrest in human Bel-7402 cells assessed as accumulation at S phase at 1.6 uM incubated for 48 hrs by flow cytometry (reference value: 28.48%); format: functional
L02 = experiment: Cytotoxicity against human L-O2 cells assessed as inhibition of proliferation incubated for 72 hrs by MTT assay; format: cell-based; settings: L02, 72 h
[22] = Selectivity index, ratio of IC50 for human LO2 cells to IC50 for human HepG2 cells; format: toxicity; settings: LO2 cells versus HepG2 cells, read-out: Selectivity Index
HepG2 [23] = experiment: Induction of cell cycle arrest in human HepG2 cells assessed as accumulation at G2/M phase at 0.8 uM incubated for 48 hrs by flow cytometry (reference value: 24.89%); format: functional
How it was run: as §3

HepG2 [24] = experiment: Induction of cell cycle arrest in human HepG2 cells assessed as accumulation at S phase at 0.8 uM incubated for 48 hrs by flow cytometry (reference value: 28.23%); format: functional
How it was run: as §3

For `COc1cc(C(=O)c2nc3ccccc3c(=O)[nH]2)cc(OC)c1OC`, the Activity (HepG2 [1]) was “Active”, the IC50 (Bel-7402 [2]) was 1.71 µM and the Activity (HepG2 [3]) was 91.75%. For the same compound, the Activity (HepG2 [4]) was “Active”, the Activity (HepG2 [5]) was 6.7% and the Activity (HepG2 [6]) was 5.8%. For the same compound, the Activity (Bel-7402 [7]) was 39.2%, the Activity (HepG2 [8]) was “Active” and the Activity (HepG2 [9]) was 0.95%. The Activity (HepG2 [10]) was 0.45%, the inhibition in vivo at 8 mg/kg (HepG2 [11]) was 67.6% and the Activity [12] was “Non-Toxic”. The Activity (Bel-7402 [13]) was 33.11%, the inhibition (HepG2 [14]) was “Active” and the Activity [15] was “Dose-Dependent Effect”. For the same compound, the Activity (HepG2 [16]) was 11.7%, the Activity (Bel-7402 [17]) was 32.43% and the Activity (HepG2 [18]) was 37.84%. For the same compound, the Activity (HepG2 [19]) was 35.18%, the Activity (Bel-7402 [20]) was “Active” and the Activity (Bel-7402 [21]) was 34.5%. The IC50 (L02) was 6.01 µM, the selectivity ratio [22] was 4.9 and the Activity (HepG2 [23]) was 28.73%. It also gave an Activity (HepG2 [24]) of 33.43%.
